Activity calls are given as the source filed them. The calls are words filed in the database; no cut-off is given here.

The target in experiment [1] is T1, DNA topoisomerase 2-alpha (Homo sapiens, UniProt P11388). Briefly: Inhibition of recombinant human DNA topoisomerase-2alpha assessed as decrease in relaxation of supercoiled pBR322 DNA after 30 mins by ethidium bromide staining based agarose gel electrophoresis.
Experiment [2] concerns the target T1, DNA topoisomerase 2-alpha. Briefly: Poison activity at recombinant human DNA topoisomerase-2alpha assessed as linear DNA formation using supercoiled pBR322 DNA as substrate at 200 uM after 30 mins by ethidium bromide staining based agarose gel electrophoresis. The gist of the method: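 Cleavage reactions: 200 ng pBR322, 6 U topo II, 30 mM Tris-HCl pH 7.6, 60 mM NaCl, 8 mM MgCl2, 3 mM ATP, 15 mM mercaptoethanol, drug in 10% DMSO; 37 °C, 30 min; SDS/proteinase K 60 min, 37 °C; 1% agarose in TBE with 0.1% SDS and ethidium bromide; linear DNA scored.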

The target in experiment [3] is T1, DNA topoisomerase 2-alpha. Briefly: Inhibition of recombinant human DNA topoisomerase-2alpha assessed as decrease in relaxation of supercoiled pBR322 DNA at […] after 30 mins by ethidium bromide staining based agarose gel electrophoresis relative to control. The gist of the method:
(§1)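 Topo II relaxation of supercoiled pBR322 (198 ng) with 1 U enzyme, 50 mM Tris-HCl pH 8, 120 mM KCl, 10 mM MgCl2, 0.5 mM ATP, 0.5 mM DTT, drug in <10% DMSO; 37 °C for 30 min; products run on 1% agarose in TAE, ethidium-stained, scanned; supercoiled DNA area quantified.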

Experiment [4] deals with DNA topoisomerase 1 (Homo sapiens) (UniProt P11387). Briefly: Inhibition of human placenta DNA topoisomerase-1 assessed as decrease in relaxation of supercoiled pUC19 DNA at 200 uM after 30 mins by ethidium bromide staining based agarose gel electrophoresis.
The nature of experiment [5]: Growth inhibition of human HBC4 cells incubated for 48 hrs by sulforhodamine B assay. The format is functional. The note with it: HBC4, 48 h. In general terms: The SRB assay estimates cell density from bound dye.
A short description of experiment [6]: Growth inhibition of human BSY1 cells incubated for 48 hrs by sulforhodamine B assay. Type of experiment: functional. The note with it: BSY-1, 48 h.
Experiment [7] in a line: Growth inhibition of human HBC5 cells incubated for 48 hrs by sulforhodamine B assay. The note with it: HBC5, 48 h. Type of experiment: functional.
Experiment [8] concerns MCF7. Briefly: Growth inhibition of human MCF7 cells incubated for 48 hrs by sulforhodamine B assay. The format is functional. The note with it: MCF7, 48 h.
Experiment [9] in a line: Growth inhibition of human […] incubated for 48 hrs by sulforhodamine B assay. The format is functional.
The test system of experiment [10] is U-251. In words: Growth inhibition of human U251 cells incubated for 48 hrs by sulforhodamine B assay. The note with it: U-251, 48 h. Type of experiment: functional.
The subject of experiment [11] is SF-268. In words: Growth inhibition of human SF268 cells incubated for 48 hrs by sulforhodamine B assay. The format is functional. The note with it: SF-268, 48 h.
The test system of experiment [12] is SF-295. Briefly: Growth inhibition of human SF295 cells incubated for 48 hrs by sulforhodamine B assay. The format is functional. The note with it: SF-295, 48 h.
The test system of experiment [13] is SF-539. Briefly: Growth inhibition of human SF539 cells incubated for 48 hrs by sulforhodamine B assay. The note with it: SF-539, 48 h. The format is functional.
The subject of experiment [14] is SNB-75. Briefly: Growth inhibition of human SNB75 cells incubated for 48 hrs by sulforhodamine B assay. The format is functional. The note with it: SNB-75, 48 h.
Experiment [15] deals with SNB-78. Briefly: Growth inhibition of human SNB78 cells incubated for 48 hrs by sulforhodamine B assay. The format is functional. The note with it: SNB-78, 48 h.
Experiment [16] deals with HCC 2998. In words: Growth inhibition of human HCC2998 cells incubated for 48 hrs by sulforhodamine B assay. The format is functional. The note with it: HCC 2998, 48 h.
Experiment [17] has as its system KM12. Briefly: Growth inhibition of human KM12 cells incubated for 48 hrs by sulforhodamine B assay. The format is functional. The note with it: KM12, 48 h.
Experiment [18] relates to HT-29. Briefly: Growth inhibition of human HT-29 cells incubated for 48 hrs by sulforhodamine B assay. The format is functional. The note with it: HT-29, 48 h.
The subject of experiment [19] is HCT-15. Briefly: Growth inhibition of human HCT15 cells incubated for 48 hrs by sulforhodamine B assay. Type of experiment: functional. The note with it: HCT-15, 48 h.
Experiment [20] concerns HCT-116. Briefly: Growth inhibition of human HCT116 cells incubated for 48 hrs by sulforhodamine B assay. The format is functional. The note with it: HCT-116, 48 h.
The subject of experiment [21] is NCI-H23. In words: Growth inhibition of human NCI-H23 cells incubated for 48 hrs by sulforhodamine B assay. Type of experiment: functional. The note with it: NCI-H23, 48 h.
Experiment [22] relates to NCI-H226. In words: Growth inhibition of human NCI-H226 cells incubated for 48 hrs by sulforhodamine B assay. The note with it: NCI-H226, 48 h. Type of experiment: functional.
In experiment [23] the test system is NCI-H522. Briefly: Growth inhibition of human NCI-H522 cells incubated for 48 hrs by sulforhodamine B assay. The note with it: NCI-H522, 48 h. The format is functional.
For experiment [24], the system named is NCI-H460. Briefly: Growth inhibition of human NCI-H460 cells incubated for 48 hrs by sulforhodamine B assay. Type of experiment: functional. The note with it: NCI-H460, 48 h.
The subject of experiment [25] is A549. In words: Growth inhibition of human A549 cells incubated for 48 hrs by sulforhodamine B assay. Type of experiment: functional. The note with it: A549, 48 h.
The subject of experiment [26] is DMS-273. Briefly: Growth inhibition of human DMS273 cells incubated for 48 hrs by sulforhodamine B assay. Type of experiment: functional. The note with it: DMS-273, 48 h.
The subject of experiment [27] is DMS-114. In words: Growth inhibition of human DMS114 cells incubated for 48 hrs by sulforhodamine B assay. The note with it: DMS-114, 48 h. The format is functional.
For experiment [28], the system named is LOX IMVI. In words: Growth inhibition of human LOXIMVI cells incubated for 48 hrs by sulforhodamine B assay. Type of experiment: functional.
The test system of experiment [29] is OVCAR-3. In words: Growth inhibition of human OVCAR3 cells incubated for 48 hrs by sulforhodamine B assay. Type of experiment: functional. The note with it: OVCAR-3, 48 h.
The subject of experiment [30] is OVCAR-4. Briefly: Growth inhibition of human OVCAR4 cells incubated for 48 hrs by sulforhodamine B assay. The format is functional. The note with it: OVCAR-4, 48 h.
Experiment [31] has as its system OVCAR-5. Briefly: Growth inhibition of human OVCAR5 cells incubated for 48 hrs by sulforhodamine B assay. The note with it: OVCAR-5, 48 h. The format is functional.
In experiment [32] the test system is OVCAR-8. In words: Growth inhibition of human OVCAR8 cells incubated for 48 hrs by sulforhodamine B assay. Type of experiment: functional. The note with it: OVCAR-8, 48 h.
In experiment [33] the test system is SK-OV-3. Briefly: Growth inhibition of human SKOV3 cells incubated for 48 hrs by sulforhodamine B assay. The note with it: SK-OV-3, 48 h. The format is functional.
The subject of experiment [34] is RXF 631. In words: Growth inhibition of human RXF631L cells incubated for 48 hrs by sulforhodamine B assay. The note with it: RXF 631, 48 h. Type of experiment: functional.
For experiment [35], the system named is ACHN. Briefly: Growth inhibition of human ACHN cells incubated for 48 hrs by sulforhodamine B assay. The format is functional.
The test system of experiment [36] is St-4. In words: Growth inhibition of human St-4 cells incubated for 48 hrs by sulforhodamine B assay. Type of experiment: functional. The note with it: St-4, 48 h.
The subject of experiment [37] is MKN-1. In words: Growth inhibition of human MKN1 cells incubated for 48 hrs by sulforhodamine B assay. Type of experiment: functional. The note with it: MKN-1, 48 h.
Experiment [38] has as its system MKN-7. Briefly: Growth inhibition of human MKN7 cells incubated for 48 hrs by sulforhodamine B assay. The format is functional. The note with it: MKN-7, 48 h.
The test system of experiment [39] is MKN-28. In words: Growth inhibition of human MKN28 cells incubated for 48 hrs by sulforhodamine B assay. The format is functional. The note with it: MKN-28, 48 h.
For experiment [40], the system named is MKN-45. Briefly: Growth inhibition of human MKN45 cells incubated for 48 hrs by sulforhodamine B assay. The format is functional. The note with it: MKN-45, 48 h.
Experiment [41] relates to MKN-74. Briefly: Growth inhibition of human MKN74 cells incubated for 48 hrs by sulforhodamine B assay. The format is functional. The note with it: MKN-74, 48 h.
Experiment [42] has as its system DU-145. Briefly: Growth inhibition of human DU145 cells incubated for 48 hrs by sulforhodamine B assay. Type of experiment: functional. The note with it: DU-145, 48 h.
Experiment [43] concerns PC-3. Briefly: Growth inhibition of human PC3 cells incubated for 48 hrs by sulforhodamine B assay. Type of experiment: functional. The note with it: PC-3, 48 h.
The target of experiment [44] is T1, DNA topoisomerase 2-alpha. Briefly: Inhibition of recombinant human DNA topoisomerase-2alpha assessed as decrease in relaxation of supercoiled pBR322 DNA at 100 uM after 30 mins by ethidium bromide staining based agarose gel electrophoresis. The gist of the method: as §1

T1 sequence (P11388 whole entry): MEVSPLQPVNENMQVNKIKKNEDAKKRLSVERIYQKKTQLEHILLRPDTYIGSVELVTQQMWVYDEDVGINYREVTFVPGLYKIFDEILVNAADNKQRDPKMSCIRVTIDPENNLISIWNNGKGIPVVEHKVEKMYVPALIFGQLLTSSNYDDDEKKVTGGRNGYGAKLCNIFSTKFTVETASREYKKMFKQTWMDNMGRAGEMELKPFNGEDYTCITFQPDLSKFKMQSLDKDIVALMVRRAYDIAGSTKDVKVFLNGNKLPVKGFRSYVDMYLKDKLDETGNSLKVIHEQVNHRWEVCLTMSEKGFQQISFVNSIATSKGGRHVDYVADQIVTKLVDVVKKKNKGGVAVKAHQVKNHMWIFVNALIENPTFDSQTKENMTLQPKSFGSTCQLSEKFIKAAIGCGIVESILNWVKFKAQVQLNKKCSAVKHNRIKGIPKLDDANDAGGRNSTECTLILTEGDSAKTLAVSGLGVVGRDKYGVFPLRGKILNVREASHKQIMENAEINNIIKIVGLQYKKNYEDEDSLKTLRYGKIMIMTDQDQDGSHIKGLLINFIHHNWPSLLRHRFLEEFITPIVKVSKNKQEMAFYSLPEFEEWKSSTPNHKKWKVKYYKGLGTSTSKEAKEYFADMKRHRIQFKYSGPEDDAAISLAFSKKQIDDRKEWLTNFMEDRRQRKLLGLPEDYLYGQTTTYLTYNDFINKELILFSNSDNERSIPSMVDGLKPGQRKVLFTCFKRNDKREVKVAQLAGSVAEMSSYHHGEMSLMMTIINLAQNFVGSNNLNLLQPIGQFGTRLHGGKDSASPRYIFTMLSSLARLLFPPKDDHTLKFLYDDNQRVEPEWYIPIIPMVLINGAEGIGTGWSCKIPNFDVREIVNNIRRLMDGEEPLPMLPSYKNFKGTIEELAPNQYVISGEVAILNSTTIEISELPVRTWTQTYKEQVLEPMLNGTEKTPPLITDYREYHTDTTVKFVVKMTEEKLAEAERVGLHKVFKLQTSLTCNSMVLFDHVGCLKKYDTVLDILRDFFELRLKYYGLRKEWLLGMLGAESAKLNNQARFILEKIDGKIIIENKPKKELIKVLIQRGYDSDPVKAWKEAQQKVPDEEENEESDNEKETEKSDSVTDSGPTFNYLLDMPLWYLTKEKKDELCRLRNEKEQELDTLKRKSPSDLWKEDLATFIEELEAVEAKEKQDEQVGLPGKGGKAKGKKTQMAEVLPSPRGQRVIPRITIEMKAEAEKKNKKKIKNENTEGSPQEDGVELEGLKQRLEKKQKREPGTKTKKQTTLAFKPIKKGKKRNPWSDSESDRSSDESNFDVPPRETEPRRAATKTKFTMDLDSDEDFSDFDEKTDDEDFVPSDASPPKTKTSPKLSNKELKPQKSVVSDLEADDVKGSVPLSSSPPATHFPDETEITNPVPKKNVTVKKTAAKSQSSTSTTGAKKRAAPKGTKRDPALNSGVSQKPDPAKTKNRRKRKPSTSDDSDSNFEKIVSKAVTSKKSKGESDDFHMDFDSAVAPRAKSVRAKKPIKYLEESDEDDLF
DNA topoisomerase 1 (Homo sapiens), sequence (P11387 whole entry): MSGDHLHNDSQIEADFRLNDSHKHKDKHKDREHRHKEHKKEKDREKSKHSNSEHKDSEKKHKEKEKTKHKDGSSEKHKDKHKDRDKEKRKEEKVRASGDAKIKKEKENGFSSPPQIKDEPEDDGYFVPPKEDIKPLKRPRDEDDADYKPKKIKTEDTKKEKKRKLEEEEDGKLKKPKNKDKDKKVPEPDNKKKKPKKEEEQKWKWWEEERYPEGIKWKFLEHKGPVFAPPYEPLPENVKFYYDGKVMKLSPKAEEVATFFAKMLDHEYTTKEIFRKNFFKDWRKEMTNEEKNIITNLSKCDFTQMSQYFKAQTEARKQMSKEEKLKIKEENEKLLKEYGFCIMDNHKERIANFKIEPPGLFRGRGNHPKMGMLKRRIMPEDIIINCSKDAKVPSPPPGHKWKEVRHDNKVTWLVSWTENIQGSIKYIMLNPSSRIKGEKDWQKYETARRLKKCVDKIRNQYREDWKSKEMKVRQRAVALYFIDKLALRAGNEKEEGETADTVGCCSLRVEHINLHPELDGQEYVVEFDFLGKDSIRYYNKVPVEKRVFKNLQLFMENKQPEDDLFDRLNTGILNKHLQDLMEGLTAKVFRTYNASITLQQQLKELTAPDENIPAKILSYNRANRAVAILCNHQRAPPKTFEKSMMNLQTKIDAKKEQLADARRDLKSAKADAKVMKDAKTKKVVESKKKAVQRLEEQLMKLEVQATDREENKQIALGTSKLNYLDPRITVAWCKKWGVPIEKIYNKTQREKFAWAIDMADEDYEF

A word on the IC50: it is the midpoint of a concentration-inhibition curve. On to `COc1ccc(C[C@H]2C[C@H](n3cc(C)c(=O)[nH]c3=O)O[C@@H]2CO[Si](C)(C)C(C)(C)C)cc1OC`, for which the IC50 in [1] came out at 99.1 µM.
As for `COc1cc([C@@H]2c3cc4c(cc3[C@@H](O[C@@H]3O[C@@H]5CO[C@@H](C)O[C@H]5[C@H](O)[C@H]3O)[C@H]3COC(=O)[C@H]23)OCO4)cc(OC)c1O`, in [2], the outcome was Active.
With `Cc1cn([C@H]2C[C@H](CC3=CC(=O)C(=O)C=C3)[C@@H](CO[Si](C)(C)C(C)(C)C)O2)c(=O)[nH]c1=O`, in experiment [1], the IC50 amounted to 2.43 µM.
In the case of `COc1ccc(C[C@H]2C[C@@H](n3cc(C)c(=O)[nH]c3=O)O[C@@H]2CO[Si](C)(C)C(C)(C)C)cc1OC`, the concentration for half-maximal inhibition (IC50) in experiment [1] came out at 89.2 µM.
A word on the inhibition: it is the percentage by which the read-out fell short of the control. Regarding `COc1ccc(C2([C@H]3CC(=O)O[C@@H]3CO)SCCCS2)cc1OC`, in experiment [1], the IC50 was above 200 µM. Besides, in experiment [3], the inhibition worked out at 19.8%.
One may read the GI50 as the concentration that inhibits growth by half. Higher therefore signals lower sensitivity of the cells. As to `COc1ccc(C2([C@H]3C[C@H](n4cc(C)c(=O)[nH]c4=O)O[C@@H]3CO[Si](C)(C)C(C)(C)C)SCCCS2)cc1OC`, in experiment [1], the IC50 was 8.1 µM. Moreover, the inhibition result in experiment [4] was “inactive”. Further, the GI50 in experiment [5] was 3.8 µM; in [6], 1.82 µM; in experiment [7] it was 2.51 µM; in [8], 3.31 µM; in experiment [9], 3.47 µM; in experiment [10] it was 3.8 µM. Further, the 50% growth inhibitory concentration (GI50) in experiment [11] is 6.46 µM; in [12] it was 3.72 µM; in [13], 2.19 µM; in [14], 10 µM; in experiment [15] it was 5.5 µM; in [16], 3.31 µM. Besides, the concentration for 50% growth inhibition (GI50) in experiment [17] is 4.07 µM; in [18] it was 3.89 µM; in experiment [19] it was 4.07 µM; in experiment [20], 3.63 µM; in experiment [21] it was 3.72 µM; in [22], 2 µM. In addition, the GI50 in [23] was 2.69 µM; in experiment [24], 3.63 µM; in experiment [25] it was 4.68 µM; in experiment [26] it was 3.8 µM; in [27], 3.31 µM; in [28], 3.24 µM. Also, the GI50 in experiment [29] is 3.72 µM; in [30], 2.88 µM; in experiment [31], 2.88 µM; in [32], 3.89 µM; in experiment [33] it was 5.25 µM; in [34], 4.57 µM. For the same compound, the 50% growth inhibitory concentration (GI50) in [35] is 2.51 µM; in experiment [36], 4.47 µM; in [37], 2.29 µM; in [38] it was 2.29 µM; in [39], 3.31 µM; in experiment [40], 3.31 µM. Besides, the GI50 in experiment [41] was 3.24 µM; in experiment [42] it was 3.72 µM; in experiment [43] it was 2.29 µM.
Consider `Cc1cn([C@H]2C[C@H](Cc3ccc(O)c(O)c3)[C@@H](CO)O2)c(=O)[nH]c1=O`, for which, in experiment [1], the IC50 stood at 176 µM and the inhibition result is “Dose-dependent effect”. In addition, the inhibition result in [44] was “inactive”. Also, the inhibition entry in [4] was “inactive”. For the same compound, in experiment [2], the outcome was inactive.

Values taken from ChEMBL document CHEMBL4052671, “Design, synthesis, and evaluation of DNA topoisomerase II-targeted nucleosides” (Bioorg Med Chem, 2017).
